ChEMBL document CHEMBL1250528 (J Med Chem, 2010)
Values belong to the compound of their own block, whether it stands above or below them.

Columns and labels:
[1] = Permeability of the compound in human Caco-2 cells; type: ADME, cell-based; settings: read-out: permeability
[2] = Metabolic stability in mouse hepatocytes assessed as metabolic rate per million cells; type: ADME, cell-based, Hepatocyte
Liver microsomes [3] = test: Metabolic stability in rat liver microsomes assessed as metabolic rate; type: ADME, Microsome
[4] = Half life in BALB/c mouse at 5 mg/kg, iv and 10 mg/kg, po; type: ADME, organism-based; settings: in vivo
Procedure, shortened: (§1)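 Male BALB/c mice (20-25 g), fasted overnight. IV bolus 5 mg/kg in 20% NMP/35% PEG 400/10% PG/35% water; oral gavage 10 mg/kg in PEG 400. Retro-orbital blood at 0.05 (iv only), 0.25, 0.5, 1, 3, 6, 8 and 24 h; three mice per time point, giving a composite profile. Plasma analysed by LC/MS/MS.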

[5] = Mean residence time in Sprague-Dawley rat at 2.5 mg/kg, iv and 10 mg/kg, po; type: ADME, organism-based; settings: in vivo
Procedure, shortened: (§2)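 Male Sprague-Dawley rats (250-300 g), fasted overnight. IV bolus 2.5 mg/kg in 25% NMP/33% PEG 400/9% PG/33% water; oral gavage 10 mg/kg in PEG 400. Blood sampled at 0.05 (iv only), 0.25, 0.5, 1, 3, 6, 8 and 24 h post dose; composite profile. Plasma stored at -20 °C, then analysed by LC/MS/MS.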

[6] = Oral bioavailability in Sprague-Dawley rat at 10 mg/kg; type: ADME, organism-based; settings: in vivo; procedure, shortened: as §2
[7] = Clearance in Sprague-Dawley rat at 2.5 mg/kg, iv and 10 mg/kg, po; type: ADME, organism-based; settings: in vivo; procedure, shortened: as §2
[8] = Clearance in BALB/c mouse at 5 mg/kg, iv and 10 mg/kg, po; type: ADME, organism-based; settings: in vivo; procedure, shortened: as §1
Hepatocyte [9] = test: Metabolic stability in human hepatocytes assessed as metabolic rate per million cells; type: ADME, cell-based
[10] = Tmax in Sprague-Dawley rat at 2.5 mg/kg, iv and 10 mg/kg, po; type: ADME, organism-based; settings: in vivo; procedure, shortened: as §2
[11] = Metabolic stability in mouse liver microsomes assessed as metabolic rate; type: ADME, Microsome
[12] = Tmax in BALB/c mouse at 5 mg/kg, iv and 10 mg/kg, po; type: ADME, organism-based; settings: in vivo; procedure, shortened: as §1
[13] = Volume of distribution at steady state in BALB/c mouse at 5 mg/kg, iv and 10 mg/kg, po; type: ADME, organism-based; settings: in vivo, read-out: Vdss; procedure, shortened: as §1
[14] = Oral bioavailability in BALB/c mouse at 10 mg/kg; type: ADME, organism-based; settings: in vivo; procedure, shortened: as §1
[15] = AUC (0 to 8 hrs) in BALB/c mouse at 5 mg/kg, iv and 10 mg/kg, po; type: ADME, organism-based; settings: plasma; procedure, shortened: as §1
[16] = Cmax in BALB/c mouse at 5 mg/kg, iv and 10 mg/kg, po; type: ADME, organism-based; settings: in vivo; procedure, shortened: as §1
[17] = Cmax in Sprague-Dawley rat at 2.5 mg/kg, iv and 10 mg/kg, po; type: ADME, organism-based; settings: in vivo; procedure, shortened: as §2
[18] = Mean residence time in BALB/c mouse at 5 mg/kg, iv and 10 mg/kg, po; type: ADME, organism-based; settings: in vivo; procedure, shortened: as §1
[19] = AUC (0 to 24 hrs) in Sprague-Dawley rat at 2.5 mg/kg, iv and 10 mg/kg, po; type: ADME, organism-based; settings: plasma; procedure, shortened: as §2
Hepatocyte [20] = test: Metabolic stability in rat hepatocytes assessed as metabolic rate per million cells; type: ADME, cell-based
[21] = Volume of distribution at steady state in Sprague-Dawley rat at 2.5 mg/kg, iv and 10 mg/kg, po; type: ADME, organism-based; settings: in vivo, read-out: Vdss; procedure, shortened: as §2
[22] = Half life in Sprague-Dawley rat at 2.5 mg/kg, iv and 10 mg/kg, po; type: ADME, organism-based; settings: in vivo; procedure, shortened: as §2
Liver microsomes [23] = test: Metabolic stability in human liver microsomes assessed as metabolic rate; type: ADME, Microsome

- Papp [1]: 91 nm/s
- Stability [2]: 0.006 nmol/min/million cells
- Stability (Liver microsomes [3]): 0.008 nmol/min/mg
- half-life [4]: 2.6 h
- MRT [5]: 3.4 h
- bioavailability [6]: 60%
- clearance [7]: 0.324 L/h/kg
- clearance [8]: 0.264 L/h/kg
- Stability (Hepatocyte [9]): 0.015 nmol/min/million cells
- Tmax [10]: 1.5 h
- Stability [11]: 0.011 nmol/min/mg
- Tmax [12]: 1 h
- Vd [13]: 0.9 L/kg
- bioavailability [14]: 90%
- AUC(0-t) [15]: 75.5 µM·h
- Cmax [16]: 15.3 µM
- Cmax [17]: 7 µM
- MRT [18]: 3.3 h
- AUC(0-t) [19]: 45.4 µM·h
- Stability (Hepatocyte [20]): 0.015 nmol/min/million cells
- Vd [21]: 1.1 L/kg
- half-life [22]: 4 h
- Stability (Liver microsomes [23]): 0.013 nmol/min/mg
Compound: CCCNC(=O)c1cn2ncnc(Nc3cc(C(=O)NC4CC4)ccc3C)c2c1C [BMS-582949]

- Papp [1]: 5 nm/s
Compound: CCNC(=O)c1cn2ncnc(Nc3cc(C(=O)NOC)ccc3C)c2c1C
